Measurements pooled from the literature.
Target: Acetylcholinesterase (ACHE, Homo sapiens, UniProt P22303)

| Compound | test | setting | endpoint | value |
| --- | --- | --- | --- | --- |
| C[C@H](C(=O)N[C@H]1COc2ccccc2[C@@H]1S(C)(=O)=O)c1ccc(F)cc1 | enzyme activity, inhibitor | 10 µM | inhibition | 1% |
| Clc1ccc2c(C3CCN(CCc4c[nH]c5ccccc45)CC3)c[nH]c2c1 | enzyme activity, inhibitor | 10 µM | inhibition | 4% |
| O=C(Nc1cccnn1)N1CCN([C@@H]2CCOc3cc(C(F)(F)F)ccc32)CC1 | enzyme activity, inhibitor | 20 µM | inhibition | -3% |
| CCOP(=O)(OCC)Oc1ccc([N+](=O)[O-])cc1 | enzyme activity, inhibitor |  | kinact/KI | 1510 M⁻¹ s⁻¹ |
| C=CCn1c2cc(OC(=O)CCN3CCN(Cc4ccccc4)CC3)ccc2c2ccnc(C)c21 | enzyme activity, inhibitor, Ellman | 1 µM | inhibition | 36.4% |
| O=C(O)c1ccccc1O | enzyme activity, inhibitor, Ellman | 20 µM | inhibition | 1.3% |
| COc1ccc(S(=O)(=O)N2CCCCC2)cc1C | ligand displacement, radioligand | 10 µM | inhibition | < 30% |
| O=C1CN(C(=O)CCn2ccnc2)CC(O)CN1CCc1ccccc1 (stereo not drawn) | enzyme activity, inhibitor, Ellman | 10 µM | inhibition | 21.6% |
| Cc1ncc(C)n2nc(/C=C/c3nc(N4CCCC4)cc(N4CCOCC4)n3)nc12 | enzyme activity, inhibitor | 10 µM | inhibition | 4% |
| CCN1C(=O)C=CC1=O | enzyme activity, inhibitor | 30 µM | inhibition | ~20% |
| Nc1ncc(-c2nc(N3CCOCC3)nc(N3CCOCC3)n2)c(C(F)F)n1 | enzyme activity, inhibitor | 10 µM | remaining activity | 98% |
| COCc1c(-c2cc3cc(C)cc(OC)c3s2)c2c(N)ncnn2c1CN1CCNC(=O)C1 | enzyme activity, inhibitor | 10 µM | inhibition | -1% |
| c1ccc(C(NCCNC(c2ccccc2)c2ccccc2)c2ccccc2)cc1 | enzyme activity, inhibitor | 10 µM | inhibition | 13% |
| COc1ccc2c(c1)[nH]c1c(C)nccc12 | enzyme activity, inhibitor, Ellman | 1 µM | inhibition | 33.8% |
| CN(CCN1CCC(OC(=O)Nc2ccccc2-c2ccccc2)CC1)C(=O)c1ccc(CN2CCC(C(N)=O)CC2)cc1 | enzyme activity, inhibitor | 1 µM | inhibition | 9% |
